High-throughput results as filed in PubChem BioAssay.
NTR1 agonist – agonists of human neurotensin receptor NTR1 | NTR1-U2OS beta-arrestin-GFP spot imaging, agonist mode | AID 493036 | activation, % at 20 µM | 330,000 compounds, 0.17% hits | P30989;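 active = activation at or above 40% of the spot to cytoplasm intensity ratio, with at least 20 cells analyzed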;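 note: 0% = DMSO without peptide and 100% = 100 nM NTR1 peptide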
Granule exo inh – lytic granule exocytosis inhibition; TALL-104 LAMP-1 surface exposure, flow cytometry; cells stimulated with thapsigargin and PMA; inhibition, % at 10 µM; 360,000 compounds, 0.66% hits; AID 651702;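 active = inhibition above about 55%, limit read from the data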
Bfl-1 A1 inh – inhibitors of the anti-apoptotic protein A1, read as caspase activation; MEF A1-2A-BIM cells, Caspase-Glo 3/7 luminescence, 3 h; percent of clofoctol response, vehicle zero; caspase activation, % (no concentration beside the values); 330,000 compounds, 0.066% hits; AID 2462;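 active = over half of replicate activation scores above 10%, or exactly half above 10 with the replicate mean above 10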
MC4R ag barr – human MC4R agonism via beta-arrestin. P32245. AID 540308. 360,000 compounds, 0.98% hits. U2OS MC4R beta-arrestin complementation, luminescence; percent of melanotan II response, DMSO zero. activation, % at 8.9 µM;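 active = activation above a per-plate cutoff, the mean activation of sample wells on that plate plus 3 SD, cut at about 8% in these data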
MC4R antag cAMP – blocks human MC4R cAMP signaling. MC4R-expressing cells, MTII-stimulated cAMP, LANCE TR-FRET. inhibition, % at 6.5 µM. AID 540295. 360,000 compounds, 0.48% hits;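 active = inhibition above its plate's cutoff, the mean of tested wells on that plate plus 3 SD, cut at about 29% in these data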;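 note: 0% = Melanotan II alone and 100% = Melanotan II plus saturating MCL0020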
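material = U2OS cells stably expressing human melanocortin 4 receptor (MC4R) | also added = Melanotan II challenge | dosing = single nominal compound dose of 6.5 µM | detection = TR-FRET with Eu-cAMP and labeled anti-cAMP, 671 nm | replication = singlicate | timing = compound 30 min, challenge 1 h, detection 1 h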
sPLA2-III inh – Inhibits HGIII-sPLA2 liposome hydrolysis, primary screen; Q9NZ20; QFRET BODIPY PC-A2 liposome hydrolysis, fluorescence; inhibition, % at 12.2 µM; 370,000 compounds, 0.56% hits; AID 743126;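 active = inhibition above mean plus 3 SD of compounds lying within the high and low control bounds, cut at about 19% in these data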;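 note: 0% = median of test compound wells and 100% = no enzyme DMSO wells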
Target sequence (Q9NZ20 whole entry, looked up): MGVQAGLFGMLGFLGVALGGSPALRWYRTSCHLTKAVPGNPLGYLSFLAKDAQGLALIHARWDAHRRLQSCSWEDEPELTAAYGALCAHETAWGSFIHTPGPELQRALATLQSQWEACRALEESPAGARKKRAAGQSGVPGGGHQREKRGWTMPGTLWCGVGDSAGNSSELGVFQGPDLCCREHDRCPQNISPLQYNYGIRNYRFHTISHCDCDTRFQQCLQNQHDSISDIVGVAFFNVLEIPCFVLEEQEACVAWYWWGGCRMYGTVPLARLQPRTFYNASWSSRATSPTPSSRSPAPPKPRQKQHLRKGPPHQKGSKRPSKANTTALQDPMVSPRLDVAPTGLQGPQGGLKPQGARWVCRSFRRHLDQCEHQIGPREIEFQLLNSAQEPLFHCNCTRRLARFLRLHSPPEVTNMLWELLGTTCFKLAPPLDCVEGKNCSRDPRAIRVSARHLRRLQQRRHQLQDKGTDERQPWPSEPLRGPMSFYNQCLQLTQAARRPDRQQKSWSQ
MC4R barr ag – human MC4R beta-arrestin agonism confirmation; shares compounds with MC4R ag barr; U2OS MC4R beta-arrestin recruitment, luminescence; scaled DMSO 0%, Melanotan II 100%; activation, % at 8.9 µM; 2,400 compounds, 31% hits;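 active = mean activation across replicates above the hit cutoff set in the earlier primary screen, cut at about 8% in these data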
MOR DOR agonist – activates mu-delta opioid heterodimer, MC4R agonist counter-screen; 2,400 compounds, 5.8% hits; activation, % at 9.2 µM; U2OS PathHunter beta-arrestin, beta-gal luminescence; percent of deltorphin B response, DMSO zero; shares compounds with MC4R ag barr;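 active = mean activation across replicates exceeds the hit threshold derived in the earlier primary screen, cut at about 18% in these data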;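 note: 100% = deltorphin B at 0.9 µM final and 0% = DMSO alone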
* hit, by the source's call; . = no result given. Compounds with a hit are over-represented: about 2.5% of the library has one in this group of screens.

SMILES | NTR1 agonist | Granule exo inh | Bfl-1 A1 inh | MC4R ag barr | MC4R antag cAMP | sPLA2-III inh | MC4R barr ag | MOR DOR agonist
O=C(Nc1cc(C(F)(F)F)ccc1N1CCOCC1)c1cn2ccccc2n1 | -2 | -7 | 0 | 12* | -1 | 0 | -1 | 3
N=c1c2c(-c3ccccc3)c(-c3ccccc3)n(CCc3ccccc3)c2ncn1C1CCC(O)CC1 (stereo not given) | . | . | . | . | . | -1 | . | .
O=C(NC(=S)Nc1ccc2c(c1)OCO2)c1ccc(Cl)cc1 | 5 | -1 | 0 | 11* | -6 | -1 | 1 | 3
O=C(O)c1cccc(-c2ccc(/C=N/NC(=O)C3COc4ccccc4O3)o2)c1 (stereo not given) | -2 | -3 | -2 | -3 | -1 | -2 | . | .
CCCCN(C)C(=O)CNc1nnnn1-c1ccccc1 | . | . | . | . | . | -1 | . | .
CCOC(=O)N1CCN(C(=O)C[C@H]2C[C@@]3(C(=O)OC)C(=C[C@H](C(C)C)O[C@@H]3C3CC3)N(Cc3ccco3)C2=O)CC1 | . | . | . | . | . | -4 | . | .
CC(=O)c1nn(-c2cccc(Br)c2)cc1C(=O)c1ccc(Cl)cc1 | 3 | -6 | 0 | 32* | -5 | -2 | 13* | 6
Cc1ccc(COC(=O)Cc2coc3cc(O)ccc23)cc1 | 0 | 0 | 0 | 9.9* | 5 | -29 | 3 | 11
COC(=O)c1ccc(NC(=O)COc2coc(CN3CCc4ccccc43)cc2=O)cc1 | 0 | -4 | 1 | -4 | -1 | 0 | . | .
COc1ccc(CNC(=O)CCCCCn2c(SCC#N)nc3cc4c(cc3c2=O)OCO4)cc1 | 4 | -2 | 0 | 19* | 8 | -1 | -2 | 3
O=C(CSc1nnc(-c2ccccc2)n1-c1ccc(Cl)cc1)c1ccc(F)cc1 | . | . | . | . | . | -29 | . | .
O=C(COC(=O)/C=C/c1cccs1)Nc1nc(-c2ccccc2)cs1 | 5 | 0 | -1 | 32* | 18 | -6 | 5 | 7
COc1ccc(-c2cc(NC(C)=O)c3ncc(-c4ccc(F)cc4)n3c2)cc1OC | . | 15 | . | 22* | 14 | -11 | 26* | 6
O=C1N/C(=N/c2ccccn2)SC1Cc1ccccc1 (stereo not given) | 0 | 1 | 1 | 2 | 10 | -5 | . | .
Brc1ccc2ncnc(NCc3ccco3)c2c1 | -1 | -2 | -2 | 0 | 3 | -2 | . | .
Cc1nn(CC(=O)NCc2cccc3ccccc23)c(=O)c2ccccc12 | 0 | 1 | 0 | 19* | -4 | -4 | 4 | 4
O=C(Cc1ccc(Cl)cc1)Nc1ccc(-c2nnc(-c3ccco3)o2)cc1 | 1 | 9 | 1 | 12* | -2 | -7 | 13* | 10
CCCCNC(=O)C[C@@H]1C(=O)N(CCc2ccc(Cl)cc2)C2=CCCCC[C@]21C(=O)OC | . | . | . | . | . | -10 | . | .
O=C(Nc1ccc2ccccc2c1)c1ccc(Cl)cc1Cl | 11 | 11 | -5 | 12* | 16 | -1 | 2 | 5
CCOc1ccc(NS(=O)(=O)c2ccc(SC)cc2)cc1 | 2 | -2 | 0 | 11* | 3 | -8 | 0 | 7
C[C@@H]1CNC(=O)c2c(C(=O)N(C)Cc3ccccc3)ncn21 | . | . | . | . | . | 15 | . | .
CCOc1ccccc1Nc1cc(C)nc2ccccc12 | . | 16 | . | 0 | -1 | -3 | . | .
O=C(Nc1ccc(C(O)(C(F)(F)F)C(F)(F)F)cc1)c1c(F)cccc1F | . | . | . | . | . | -24 | . | .
CC(C)CNc1cccc2c1S(=O)(=O)N[C@@H](Cc1ccccc1)CO2 | . | . | . | . | . | -6 | . | .
